Screening results: PubChem BioAssay, Broad Institute
Cneo AK release: Cryptococcus neoformans cell lysis inducers, primary screen, AK release luminescence, single concentration. C. neoformans lysis, adenylate kinase release luminescence, 4 h; normalised: neutral wells 0, clomiphene wells 100. lysis activity, % at 15 µM. hit rate 0.2% among 360,000;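 active means mean lysis activity across replicates of at least 80%, whatever share of replicates individually reach that level; inactive means mean lysis activity below 80%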
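Schedule: static 4 h at 37 °C with compound, 1 h detection; system: C. neoformans cells; benchmarks: Clomiphene as positive control; buffer or medium: fresh YPD medium; measure: luminescence rise reflecting yeast cell lysis; measured by: luminescent adenylate kinase detection reagent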
C2C12 statin: suppressors of statin myotoxicity in C2C12 myotubes, primary screen, cell-based, single point, plate reader; C2C12 myotubes + simvastatin, ATP luminescence, 48 h; scaled: DMSO 0, geranylgeraniol control 100; rescue of ATP level, % at 7.49 µM; hit rate 0.78% among 330,000;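 active means mean ATP rescue above about 67%, or every replicate alone reaching that limit, limit read from the data, passing the limit was not always enough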;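 further: myotubes were challenged with 10 µM simvastatin during compound exposure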
SUMO Mot1 rescue: yeast Mot1-301 growth rescue at high temperature, primary screen, SUMOylation pathway inhibitor project, S. cerevisiae, ATP luminescence, 38.5C; S. cerevisiae Mot1-301 growth rescue; percent above DMSO median, 100 means doubled; growth rescue, % at 18.8 µM; hit rate 1% among 320,000;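 active means every valid replicate shows activation above 250% relative to neutral control wells; inactive means the rest, any valid replicate at or below 250%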;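 further: OY570 slx delta 5 strain wells were the positive control but not used for scaling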
The depositor's hits bear a star; · = no result shown. Only some compounds are listed: those with a hit (about 1.5% of all), similar ones and a draw of the others.

SMILES	Cneo AK release	C2C12 statin	SUMO Mot1 rescue
CCN(C(=O)CSc1nnc(-c2ccc(C)cc2)n1N)c1c(N)n(Cc2ccccc2)c(=O)[nH]c1=O	4	8	·
CCCC(O)(c1ccc(OC)cc1)C(CN1CCOCC1)c1ccc(Cl)cc1 (configuration not stated)	-2	62	90
COc1cccc(S(=O)(=O)Nc2ccc3c(c2)[C@H]2C[C@@H](CC(=O)NCc4cccc(F)c4)O[C@@H](CO)[C@H]2O3)c1	0	-1	·
C[C@@H]1CCCCO[C@@H](CN(C)Cc2ccccc2)[C@@H](C)CN([C@@H](C)CO)C(=O)c2cc(NS(=O)(=O)c3ccc(Cl)cc3)ccc2O1	5	·	·
CC(C)CC#Cc1ccc2c(c1)O[C@H](CN(C)C(=O)c1cnccn1)[C@H](C)CN([C@H](C)CO)S2(=O)=O	3	13	·
Cc1nn(-c2ccccc2)c(N)c1C(O)(CC(=O)C(F)(F)F)C(F)(F)F (configuration not stated)	·	5	333*
C[C@H](NC(=O)C[C@H]1CC[C@@H](NC(=O)CN2CCOCC2)[C@H](CO)O1)c1ccccc1	4	1	·
CC(Nc1cc(N2CCCC2)ccc1[N+](=O)[O-])c1ccccc1 (configuration not stated)	0	31	-2
Cc1ccc(C)c(NC(=O)C(NCC(C)(C)N2CCOCC2)c2ccccc2)c1 (configuration not stated)	23	-10	767*
C[C@H](CO)N1C[C@H](C)[C@H](CN(C)C(=O)CC2CC2)Oc2cc(C#CC(C)(C)O)ccc2S1(=O)=O	-1	-2	·
CNC(=O)C1=C[C@H](c2csc3ccccc23)C[C@H](OCc2ccc(CO)cc2)O1	-4	·	·
CC(C)C[C@H]1CN=C(Nc2ccccc2)N1CCCC1CCCC1	-1	-32	-15
CN(C)c1ccc(/C=C/C=C2/SC(=S)N(c3ccccc3)C2=O)cc1	0	70*	-2
Cc1ccc(C2C(=O)N(C3CCC(C)CC3)CC(=O)N2C2CCCC2)cc1 (configuration not stated)	-2	124*	80
COc1cccc(C(CC(=O)NCc2ccco2)NS(=O)(=O)c2ccc(C)cc2)c1OC (configuration not stated)	-1	100*	-9
COc1cccc(C(=O)Nc2ccc3c(c2)OC[C@@H](C)N(CC2CC2)C[C@@H](C)[C@H](OC)CN(C)C3=O)c1	-4	16	·
C[C@@H]1CN([C@H](C)CO)C(=O)c2cc(NC(=O)Cn3cnnn3)ccc2O[C@@H]1CN(C)Cc1ccc2c(c1)OCO2	8	-2	·
CCc1ccc(C(O)(CC(C)C)C(CN2CCOCC2)c2ccccc2)cc1 (configuration not stated)	1	106*	157
C[C@H](CO)N1C[C@H](C)[C@H](CN(C)C(=O)c2ccccc2F)Oc2cc(-c3ccccc3)ccc2S1(=O)=O	·	-26	·
N#Cc1c(/N=C/c2cc(Br)cs2)sc2c1CCC2	-2	68*	3
CCOC(=O)C1=C(C)N(CCCCCC(=O)O)C(=O)NC1c1ccccc1Cl (configuration not stated)	-1	105*	193
C[C@H](CO)N1C[C@H](C)[C@@H](CN(C)C(=O)C2CCCCC2)OCCCC[C@H](C)Oc2ccc(NC(=O)Nc3ccccc3)cc2C1=O	0	·	·
C[C@@H]1CN([C@H](C)CO)C(=O)c2cc(-c3cccc(F)c3)cnc2O[C@@H]1CN(C)C(=O)C1CC1	·	-11	·
C[C@H](CO)N1C[C@H](C)[C@@H](CN(C)C(=O)Cc2cccnc2)Oc2ncc(-c3ccccc3)cc2C1=O	-2	-9	·
CC(=O)Nc1cccc(Oc2nc(-c3ccccn3)nc3ccccc23)c1	-3	·	532*
SMILES	Cneo AK release	C2C12 statin	SUMO Mot1 rescue
C[C@H]1CN([C@@H](C)CO)C(=O)c2ccccc2-c2ccccc2CO[C@H]1CN(C)S(=O)(=O)c1ccsc1	-2	·	·
CO[C@H]1CC[C@@H]2CCOc3c(C#N)cccc3C(=O)N(C)C[C@H](OC)[C@@H](C)C(=O)N(C)C[C@@H]1O2	86*	16	·
CO[C@H](CN(C)C(=O)c1ccccc1F)[C@@H](C)CN([C@H](C)CO)S(=O)(=O)c1ccc(C)cc1	-4	4	·
Cc1ccc(S(=O)(=O)N2C[C@@H](O)COC[C@H]3O[C@H](CC(=O)N[C@H]4CCN(Cc5ccccc5)C4)CC[C@@H]32)cc1	6	3	·
O=C(Nc1ccccc1)Nc1ccc2c(c1)[C@H]1C[C@H](CC(=O)N3CCCCC3)O[C@@H](CO)[C@H]1O2	4	3	·
C[C@@H]1CN([C@@H](C)CO)C(=O)c2cc(NS(=O)(=O)c3ccc(Cl)cc3)ccc2O[C@@H](C)CCCCO[C@H]1CN(C)C(=O)Nc1cccc2ccccc12	3	53	·
CCOC(=O)C1(C)NC(c2ccc(N(C)C)cc2)C2C(=O)N(CC)C(=O)C21 (configuration not stated)	0	1	14
CO[C@@H]1CN(C)C(=O)c2ccc(NS(=O)(=O)c3ccc(C)cc3)cc2OC[C@H](C)N(C(=O)NC(C)C)C[C@H]1C	·	7	·
CN(C)CC#Cc1ccc([C@H]2[C@@H](CO)N3CCCCN(C(=O)C4CCCC4)C[C@@H]23)cc1	4	·	·
C[C@H](CO)N1C[C@H](C)[C@@H](CN(C)Cc2cncnc2)Oc2ncc(C#Cc3ccccn3)cc2C1=O	2	·	·
CO[C@@H]1CN(C)C(=O)c2ccc(NC(=O)Cc3ccccc3)cc2OC[C@@H](C)N(C(=O)c2ccccc2F)C[C@@H]1C	3	6	·
